# Calls of active or inactive are those of the source.
# Legend:
# mTORC2 = mTORC2 (Homo sapiens, UniProt P42345); experiment: Competitive inhibition of mTORC2 immunoprecipitated from human HeLa cells using His-tagged 4E-BP1 as substrate incubated for 30 mins in presence of ATP by chemiluminescence based ELISA
# Method in brief: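 Native mTORC1 or mTORC2 complex immunoprecipitated from HeLa lysates; kinase reaction run at 1 mM ATP.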
# [1] = molecular target: Phosphatidylinositol 4,5-bisphosphate 3-kinase catalytic subunit alpha isoform (Homo sapiens, UniProt P42336); experiment: Inhibition of PI3Kalpha (unknown origin) in presence of ATP by HTRF assay
# Phosphatidylinositol 4,5-bisphosphate 3-kinase catalytic subunit alpha isoform, sequence (P42336 whole entry, canonical isoform): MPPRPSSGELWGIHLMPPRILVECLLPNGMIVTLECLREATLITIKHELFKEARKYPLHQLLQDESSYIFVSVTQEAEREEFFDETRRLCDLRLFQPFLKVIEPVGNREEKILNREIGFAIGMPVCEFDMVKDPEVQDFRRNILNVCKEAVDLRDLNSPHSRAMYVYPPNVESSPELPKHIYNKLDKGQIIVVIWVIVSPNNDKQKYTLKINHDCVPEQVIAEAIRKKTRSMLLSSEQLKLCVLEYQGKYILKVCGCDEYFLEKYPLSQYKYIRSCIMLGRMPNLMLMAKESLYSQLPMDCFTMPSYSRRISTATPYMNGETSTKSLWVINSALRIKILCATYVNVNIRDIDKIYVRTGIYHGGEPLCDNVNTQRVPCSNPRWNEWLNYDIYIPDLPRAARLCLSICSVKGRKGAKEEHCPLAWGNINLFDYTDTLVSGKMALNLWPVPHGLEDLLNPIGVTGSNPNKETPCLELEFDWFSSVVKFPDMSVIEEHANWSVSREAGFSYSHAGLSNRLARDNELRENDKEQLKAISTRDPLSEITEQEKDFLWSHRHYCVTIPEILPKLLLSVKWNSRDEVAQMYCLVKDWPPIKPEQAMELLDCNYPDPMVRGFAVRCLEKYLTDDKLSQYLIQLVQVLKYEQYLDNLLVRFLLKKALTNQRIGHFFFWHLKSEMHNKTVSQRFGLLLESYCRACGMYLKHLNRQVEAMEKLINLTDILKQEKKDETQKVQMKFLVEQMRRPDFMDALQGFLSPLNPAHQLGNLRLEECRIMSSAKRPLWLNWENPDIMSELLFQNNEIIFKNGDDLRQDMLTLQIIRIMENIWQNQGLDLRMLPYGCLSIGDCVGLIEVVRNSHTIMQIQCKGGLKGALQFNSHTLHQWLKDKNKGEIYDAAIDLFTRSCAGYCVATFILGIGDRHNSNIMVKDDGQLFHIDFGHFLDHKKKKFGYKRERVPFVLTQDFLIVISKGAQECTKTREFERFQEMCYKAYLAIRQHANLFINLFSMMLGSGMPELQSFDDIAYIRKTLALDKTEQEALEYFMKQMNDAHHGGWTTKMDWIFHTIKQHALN
# [2] = molecular target: Phosphatidylinositol 4,5-bisphosphate 3-kinase catalytic subunit beta isoform (Homo sapiens, UniProt P42338); experiment: Inhibition of PI3Kbeta (unknown origin) in presence of ATP by HTRF assay
# Method in brief: (§1)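 PI3K activity by HTRF assay at […] ATP.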
# [3] = molecular target: T1, Phosphatidylinositol 4,5-bisphosphate 3-kinase catalytic subunit gamma isoform (Homo sapiens, UniProt P48736); experiment: Inhibition of PI3Kgamma (unknown origin) in presence of ATP by HTRF assay; method in brief: as §1
# Target sequence in this assay (P48736 whole entry, canonical isoform): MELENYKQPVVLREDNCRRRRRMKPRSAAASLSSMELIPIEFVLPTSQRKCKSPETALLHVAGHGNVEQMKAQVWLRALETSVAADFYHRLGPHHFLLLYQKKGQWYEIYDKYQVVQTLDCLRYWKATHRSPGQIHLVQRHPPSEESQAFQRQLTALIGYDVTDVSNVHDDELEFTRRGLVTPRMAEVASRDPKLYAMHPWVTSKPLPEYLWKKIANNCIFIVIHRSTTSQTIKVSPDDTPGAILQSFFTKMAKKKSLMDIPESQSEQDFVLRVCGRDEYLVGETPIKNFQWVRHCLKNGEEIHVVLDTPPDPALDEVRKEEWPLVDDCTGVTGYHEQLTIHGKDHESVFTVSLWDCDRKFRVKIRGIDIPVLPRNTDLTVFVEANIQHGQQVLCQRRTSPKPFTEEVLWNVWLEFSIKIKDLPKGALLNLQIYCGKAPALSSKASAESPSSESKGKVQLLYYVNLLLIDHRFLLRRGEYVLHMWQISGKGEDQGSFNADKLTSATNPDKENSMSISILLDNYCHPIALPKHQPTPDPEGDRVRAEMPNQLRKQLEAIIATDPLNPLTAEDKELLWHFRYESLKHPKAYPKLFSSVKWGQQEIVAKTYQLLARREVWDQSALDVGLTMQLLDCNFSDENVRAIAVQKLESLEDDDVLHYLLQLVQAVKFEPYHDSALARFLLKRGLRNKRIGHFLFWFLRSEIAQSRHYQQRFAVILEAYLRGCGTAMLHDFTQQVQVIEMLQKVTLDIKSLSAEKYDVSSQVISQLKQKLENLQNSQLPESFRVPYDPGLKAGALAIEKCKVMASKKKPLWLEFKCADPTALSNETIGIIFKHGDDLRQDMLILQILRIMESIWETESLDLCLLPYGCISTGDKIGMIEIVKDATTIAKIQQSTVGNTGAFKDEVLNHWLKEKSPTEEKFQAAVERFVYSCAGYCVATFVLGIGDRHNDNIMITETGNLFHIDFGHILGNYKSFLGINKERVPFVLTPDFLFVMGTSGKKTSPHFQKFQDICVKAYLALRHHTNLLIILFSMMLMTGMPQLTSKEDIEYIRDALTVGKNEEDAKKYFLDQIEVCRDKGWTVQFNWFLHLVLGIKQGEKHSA
# [4] = molecular target: Proline-rich AKT1 substrate 1 (Homo sapiens) (UniProt Q96B36); experiment: Inhibition of PRAS40 phosphorylation at Ser 246 residue in serum deprived/insulin stimulated human OVCAR-3 cells harboring PTEN and wild type PI3K preincubated for 2 hrs followed by insulin stimulation and measured immediately by Western blot analysis; type: cell-based; details: dose 0.001-10 µM
# [5] = molecular target: Eukaryotic translation initiation factor 4E-binding protein 1 (Homo sapiens) (UniProt Q13541); experiment: Inhibition of 4E-BP1 phosphorylation at Ser 37/46 residues in serum deprived/insulin stimulated human OVCAR-3 cells harboring PTEN and wild type PI3K preincubated for 2 hrs followed by insulin stimulation and measured immediately by Western blot analysis; type: cell-based; details: dose 0.001-10 µM
# Eukaryotic translation initiation factor 4E-binding protein 1 (Homo sapiens), sequence (Q13541 whole entry): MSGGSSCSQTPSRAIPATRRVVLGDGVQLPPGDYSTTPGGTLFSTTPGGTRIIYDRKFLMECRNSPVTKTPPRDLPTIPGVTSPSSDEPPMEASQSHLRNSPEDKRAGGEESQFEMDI
# OVCAR-3 [6] = experiment: (§2) Inhibition of S6K phosphorylation at 235/236 residues in serum deprived/insulin stimulated human OVCAR-3 cells harboring PTEN and wild type PI3K at 0.001 to 10 uM preincubated for 2 hrs followed by insulin stimulation and measured immediately by Western blot analysis; type: cell-based; details: dose 0.001-10 µM
# OVCAR-3 [7] = experiment: as §2, with “S6K” for “S6K phosphorylation”, “PI3K assessed as inhibition of s6 substrate phosphorylation at […] residue” for “PI3K”; type: cell-based; details: dose 0.001-10 µM
# [8] = Drug concentration in nu/nu CD-1 mouse plasma xenografted with human GEO cells at 75 mg/kg administered for 14 days and measured 1 hr post last dose; type: ADME, organism-based
# [9] = Drug concentration in nu/nu CD-1 mouse plasma xenografted with human GEO cells at 75 mg/kg administered for 14 days and measured 8 hr post last dose; type: ADME, organism-based
# GEO = experiment: Antitumor activity against human GEO cells xenografted in nu/nu CD-1 mouse assessed as slower tumor growth at 75 mg/kg administered twice a day for 14 days and measured twice weekly; type: functional, organism-based; details: time 14.0 day
# Mus musculus [10] = experiment: In vivo inhibition of AKT phosphorylation in RIP-Tag2 mouse with pancreatic islet cell carcinoma 75 mg/kg, po bid administered via gavage and measured after 7 days by immunohistochemistry; type: functional, organism-based; details: time 7.0 day
# Method in brief: (§3)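 RIP-Tag2 mice aged 9–10 weeks dosed 75 mg/kg BID by gavage for 7 days, vehicle Labrifil or water; perfusion fixation, 60–80 µm tumor sections immunostained for phospho-4E-BP1, phospho-Akt or phospho-S6K with CD31; fluorescence/confocal imaging; 3–8 mice per group.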
# Mus musculus [11] = experiment: In vivo inhibition of 4E-BP1 phosphorylation in RIP-Tag2 mouse with pancreatic islet cell carcinoma 75 mg/kg, po bid administered via gavage and measured after 7 days by immunohistochemistry; type: functional, organism-based; details: time 7.0 day; method in brief: as §3
# [12] = test system: Pancreatic islet cell carcinoma; experiment: (§4) Antitumor activity against pancreatic islet cell carcinoma in RIP-Tag2 mouse assessed as reduction in VEGF production by measuring reduction in fluorescence in entire tumor at 75 mg/kg, po bid administered via gavage and measured after 1 day by immunohistochemical staining based confocal microscopic analysis relative to control; type: functional; design: scale not given: the % may be the effect or the level left
# Method in brief: (§5)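 Treatment began in RIP-Tag2 mice at 9–10 weeks: 75 mg/kg gavage BID for 1, 4 or 7 days, or 20 mg/kg ip QD for 7 days; vehicle Labrifil or water. Tissue fixed by vascular perfusion and 60–80 µm sections stained for VEGF with CD31. VEGF fluorescence intensity measured over whole tumor, tumor cells, or tumor vessels. 3–8 mice/group; ANOVA, Fisher PLSD.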
# [13] = test system: Pancreatic islet cell carcinoma; experiment: as §4, with “4 days” for “1 day”; type: functional; design: scale not given: the % may be the effect or the level left; details: time 4 day; method in brief: as §5
# [14] = test system: Pancreatic islet cell carcinoma; experiment: Antivascular activity against pancreatic islet cell carcinoma in RIP-Tag2 mouse assessed as reduction in CD31-positive tumor blood vessels at 75 mg/kg, po bid administered via gavage and measured after 7 days by immunohistochemical staining based fluorescence microscopic analysis relative to control; type: functional; design: scale not given: the % may be the effect or the level left; details: time 7 day
# Method in brief: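 For 7 days, RIP-Tag2 mice, 9–10 weeks old, received 75 mg/kg gavage BID, 200 mg/kg gavage QD, or 20 mg/kg ip QD. Perfusion-fixed tumors cut at 60–80 µm and stained for CD31 and type IV collagen basement membrane. Vessel area density from fluorescence images with threshold 30–50; sprouts and empty basement membrane sleeves examined by confocal microscopy. 3–8 mice/group; ANOVA, Fisher PLSD.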
# [15] = test system: Pancreatic islet cell carcinoma; experiment: Antivascular activity in pancreatic islet cell carcinoma in RIP-Tag2 mouse assessed as suppression of tumor regrowth by measuring reduction in vessel density at 75 mg/kg, po bid administered via gavage pretreated with OSI-930 for 7 days at 200 mg/kg, po followed by compound administration and measured after 1 day; type: functional, organism-based
# [16] = test system: Pancreatic islet cell carcinoma; experiment: Antivascular activity in pancreatic islet cell carcinoma in RIP-Tag2 mouse assessed as reduction in intratumoral hemorrhage by measuring reduction in TER-119 immunoreactivity at 75 mg/kg, po bid pretreated with OSI-930 for 7 days at 200 mg/kg, po followed by compound administration and measured after 4 days by confocal microscopic analysis relative to control; type: functional; design: scale not given: the % may be the effect or the level left; details: time 4 day
# Method in brief: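 Regrowth design in 10-week-old RIP-Tag2 mice: OSI-930 200 mg/kg gavage QD for 7 days, then 4 days of vehicle, 75 mg/kg gavage BID, or 20 mg/kg ip QD; controls received vehicle for 11 days. Perfusion-fixed sections stained for CD31 for vessel density or for the erythrocyte marker TER-119, quantified by confocal microscopy. 3–8 mice/group; ANOVA, Fisher PLSD.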
# [17] = test system: Pancreatic islet cell carcinoma; experiment: Additive antitumor activity in pancreatic islet cell carcinoma in RIP-Tag2 mouse assessed as reduction in proliferation by measuring reduction in phospho-histone H3 level at 100 mg/kg, po bid administered via gavage for 4 days in presence of OSI-930 by immunohistochemistry analysis; type: functional, organism-based; details: time 4.0 day
# [18] = molecular target: Serine/threonine-protein kinase mTOR (Homo sapiens, UniProt P42345); experiment: Inhibition of mTOR (unknown origin) assessed as reduction in 4E-BP1 phosphorylation by cell based assay
# [19] = molecular target: Vascular endothelial growth factor receptor 2 (Homo sapiens, UniProt P35968); experiment: Inhibition of VEGFR2 phosphorylation (unknown origin) by cell based assay
# Vascular endothelial growth factor receptor 2, sequence (P35968 whole entry): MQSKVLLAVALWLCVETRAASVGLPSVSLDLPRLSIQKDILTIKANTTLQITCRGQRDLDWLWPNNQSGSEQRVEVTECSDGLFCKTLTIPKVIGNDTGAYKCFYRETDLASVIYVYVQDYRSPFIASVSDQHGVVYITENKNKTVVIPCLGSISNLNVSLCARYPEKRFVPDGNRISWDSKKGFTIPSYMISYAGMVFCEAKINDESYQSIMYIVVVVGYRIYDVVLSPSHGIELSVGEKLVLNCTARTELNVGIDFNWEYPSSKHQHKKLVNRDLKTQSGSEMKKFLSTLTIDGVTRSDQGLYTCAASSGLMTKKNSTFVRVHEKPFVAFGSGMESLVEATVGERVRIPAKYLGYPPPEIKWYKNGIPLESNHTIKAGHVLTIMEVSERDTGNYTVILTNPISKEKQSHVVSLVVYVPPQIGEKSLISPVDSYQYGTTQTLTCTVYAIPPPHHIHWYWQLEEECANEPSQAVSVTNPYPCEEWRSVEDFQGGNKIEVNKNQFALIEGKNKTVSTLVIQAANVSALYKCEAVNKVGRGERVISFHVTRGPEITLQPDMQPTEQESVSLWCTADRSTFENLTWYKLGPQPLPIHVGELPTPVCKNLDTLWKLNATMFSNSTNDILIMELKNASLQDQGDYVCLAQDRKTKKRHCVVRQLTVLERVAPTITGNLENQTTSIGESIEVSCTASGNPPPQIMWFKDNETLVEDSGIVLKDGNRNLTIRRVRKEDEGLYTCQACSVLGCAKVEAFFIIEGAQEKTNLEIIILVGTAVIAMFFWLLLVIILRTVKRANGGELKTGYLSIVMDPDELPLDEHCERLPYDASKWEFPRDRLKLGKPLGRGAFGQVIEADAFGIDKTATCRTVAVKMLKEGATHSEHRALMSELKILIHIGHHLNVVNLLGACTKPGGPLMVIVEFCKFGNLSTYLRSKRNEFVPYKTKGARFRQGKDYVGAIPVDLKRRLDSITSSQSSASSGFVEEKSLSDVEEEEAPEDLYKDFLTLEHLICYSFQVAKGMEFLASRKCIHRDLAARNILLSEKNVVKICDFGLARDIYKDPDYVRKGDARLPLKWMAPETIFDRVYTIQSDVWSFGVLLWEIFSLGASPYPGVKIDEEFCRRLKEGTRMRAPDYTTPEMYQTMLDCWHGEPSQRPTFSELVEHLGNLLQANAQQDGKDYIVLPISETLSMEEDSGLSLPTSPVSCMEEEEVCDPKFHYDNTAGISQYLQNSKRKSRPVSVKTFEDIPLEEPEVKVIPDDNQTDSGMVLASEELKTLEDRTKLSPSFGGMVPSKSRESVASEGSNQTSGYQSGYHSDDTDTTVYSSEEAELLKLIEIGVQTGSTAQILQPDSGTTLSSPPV
# [20] = Inhibition of MAPK (unknown origin) signaling axis assessed as reduction in phosphorylated ERK1/2 level by cell based assay; details: Homo sapiens
# [21] = molecular target: T1, Phosphatidylinositol 4,5-bisphosphate 3-kinase catalytic subunit gamma isoform; experiment: Inhibition of PI3Kgamma (unknown origin) at 3 uM by Ambit Kinomescan assay relative to control
# Target sequence in this assay (P48736 whole entry, looked up, canonical isoform): as the sequence (P48736 whole entry, canonical isoform) above
# [22] = molecular target: Dual specificity mitogen-activated protein kinase kinase 2 (Homo sapiens) (UniProt P36507); experiment: Inhibition of MEK2 (unknown origin)
# Dual specificity mitogen-activated protein kinase kinase 2 (Homo sapiens), sequence (P36507 whole entry): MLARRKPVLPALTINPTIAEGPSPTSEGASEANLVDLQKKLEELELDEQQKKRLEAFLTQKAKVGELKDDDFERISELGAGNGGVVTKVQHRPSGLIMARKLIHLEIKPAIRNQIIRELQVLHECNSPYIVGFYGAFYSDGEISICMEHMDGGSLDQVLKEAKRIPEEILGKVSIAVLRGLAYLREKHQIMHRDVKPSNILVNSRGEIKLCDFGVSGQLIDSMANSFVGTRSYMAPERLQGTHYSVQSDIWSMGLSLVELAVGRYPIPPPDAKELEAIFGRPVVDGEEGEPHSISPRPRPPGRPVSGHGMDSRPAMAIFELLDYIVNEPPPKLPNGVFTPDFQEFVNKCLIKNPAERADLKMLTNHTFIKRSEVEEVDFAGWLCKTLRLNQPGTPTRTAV
compound,measurement,setting,value
Nc1nccn2c1c(-c1cc3cccc(Cl)c3[nH]1)nc2[C@H]1CC[C@H](C(=O)O)CC1,IC50,mTORC2,7 nM
same,IC50,[1],190 nM
same,IC50,[2],9300 nM
same,IC50,[3],460 nM
same,inhibition,[4],Dose-Dependent Effect
same,inhibition,[5],Dose-Dependent Effect
same,inhibition,OVCAR-3 [6],Active
same,inhibition,OVCAR-3 [7],Active
same,concentration at 337 h,[8],25.6 µM
same,concentration at 344 h,[9],13.2 µM
same,Activity,GEO,Active
same,inhibition,Mus musculus [10],Active
same,inhibition,Mus musculus [11],Active
same,Activity,[12],12%
same,Activity,[13],48%
same,Activity,[14],23%
same,Activity,[15],inactive
same,Activity,[16],50%
same,Activity,[17],Active
same,IC50,[18],1100 nM
same,IC50,[19],> 40000 nM
same,IC50,[20],> 40000 nM
same,inhibition,[21],> 90%
same,inhibition,[22],Active

# From ChEMBL document CHEMBL5653605, “Reduced VEGF production, angiogenesis, and vascular regrowth contribute to the antitumor properties of dual mTORC1/mTORC2 inhibitors” (Cancer Res, 2011)
